Data set [1] deals with Human immunodeficiency virus 1. The data set is described as follows: Antiviral activity against HIV1 NL4-3 infected in human MT4 cells assessed as inhibition of viral p24 antigen production after 4 days by ELISA. Particulars: Human immunodeficiency virus 1, NL4-3, MT4, 96 h. Type of data set: functional, organism-based. A digest of the protocol: (§1)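 HIV-1 NL4-3 or RTMDR (multi-RT inhibitor-resistant) virus infected MT-4 cells at MOI 0.001 in 96-well culture. On day 4 post-infection, culture supernatants were collected and p24 was measured by ELISA. TI = IC50/EC50. Values are averages of at least three separate experiments. Top tested concentration 20 μM.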
On the technique in general: An ELISA detects its analyte on a solid surface through an enzyme-linked reagent.

The test system of data set [2] is MT4. The data set is described as follows: Cytotoxicity against human MT4 cells after 4 days by XTT assay. Type of data set: cell-based. Particulars: MT4, 96 h. A general note: Tetrazolium assays rely on reduction of a dye to a coloured formazan, in cell work by metabolically active cells.
Data set [3] in a line: Therapeutic index, ratio of IC50 for human MT4 cells to EC50 for HIV1 NL4-3 infected in human MT4 cells. Format: cell-based. Particulars: read-out: Ratio IC50/EC50. In a few lines:
as §1

Data set [4] relates to Human immunodeficiency virus. The data set is described as follows: Antiviral activity against multi-RT inhibitor-resistant HIV infected in human MT4 cells assessed as inhibition of viral p24 antigen production after 4 days by ELISA. Type of data set: functional, organism-based. As to conditions: Human immunodeficiency virus 1, MT4, 96 h. A digest of the protocol: as §1
Data set [5] can be described thus: Therapeutic index, ratio of IC50 for human MT4 cells to EC50 for multi-RT inhibitor-resistant HIV infected in human MT4 cells. Type of data set: cell-based. As to conditions: read-out: Ratio IC50/EC50. A digest of the protocol: as §1
Data set [6] relates to Human immunodeficiency virus 1. The data set can be described thus: Antiviral activity against HIV1 3B infected in human MT2 cells assessed as inhibition of viral p24 antigen production after 6 days by ELISA. Type of data set: functional, organism-based. As to conditions: Human immunodeficiency virus 1, 3B, MT2, 144 h. A digest of the protocol:
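Human T-cell MT-2 line kept with L-glutamine at 37 °C and 5% CO2. Compounds were dissolved in DMSO and screened at final 100, 20, 4 and 0.8 μg/mL, with a highest tested concentration of 20 μM. Medium was changed on days 1 and 4. Supernatant p24 was measured by antigen capture on day 6.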

The test system of data set [7] is Human immunodeficiency virus 1. The data set is described as follows: Antiviral activity against HIV1 3B infected in […] assessed as inhibition of viral p24 antigen production at 20 uM after 6 days by ELISA. Format: functional, organism-based. In a few lines:
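Human T-cell MT-2 line kept with L-glutamine at 37 °C and 5% CO2. Compounds were dissolved in DMSO and screened at final 100, 20, 4 and 0.8 μg/mL, with a highest tested concentration of 20 μM. Wells received […] at 3 × 10^5 cells/mL plus HIV-1 IIIB inoculum of 125 TCID50. Medium was changed on days 1 and 4. Supernatant p24 was measured by antigen capture on day 6.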

The test system of data set [8] is MT2. The data set can be described thus: Cytotoxicity against human MT2 cells after 6 days by XTT assay. Type of data set: cell-based. Particulars: MT2, 144 h.
The nature of data set [9]: Therapeutic index, ratio of IC50 for human MT2 cells to EC50 for HIV1 3B infected in human MT2 cells. Type of data set: cell-based. As to conditions: read-out: Ratio IC50/EC50.

Structures are written as SMILES. pEC50, pIC50: −log10 of the molar value. The source made the active and inactive calls. No cut-off for these calls is given here.

In the case of `Cc1cc(=O)oc2c(CN(C)C(=O)[C@@]34CC[C@@](C)(C(=O)O3)C4(C)C)c(OC(C)C)ccc12`, in [1], the pEC50 – broadly, −log10 of the EC50, conventionally taken in molar units – is 5.25. Further, in data set [2], the pIC50 (in general, the negative decadic logarithm of the IC50, by convention in mol/L) was 4.25. For the same compound, the selectivity ratio in data set [3] worked out at 8.
As for `CCc1cc(=O)c2ccc3c(c2o1)[C@@H](OC(=O)[C@@]12CC[C@@](C)(C(=O)O1)C2(C)C)[C@@H](OC(=O)[C@@]12CC[C@@](C)(C(=O)O1)C2(C)C)C(C)(C)O3`, the pEC50 was 7.10 in data set [1] and 6.88 in data set [4]. In data set [2], the pIC50 was 5.03. In data set [5], the selectivity ratio worked out at 69.9.
Take `COC(=O)COc1ccc2c(C)cc(=O)oc2c1COC(=O)[C@@]12CC[C@@](C)(C(=O)O1)C2(C)C`: the pEC50 in data set [1] was less than 4.35. The pIC50 in data set [2] was 4.26. Moreover, in data set [3], the selectivity ratio was found to be 1.22.
Take `Cc1cn([C@H]2CC(N=[N+]=[N-])[C@@H](CO)O2)c(=O)[nH]c1=O` (single isomer, unassigned) [ZIDOVUDINE]: the pEC50 in data set [6] is 7.36.
For the compound `CCOc1ccc2c(C)cc(=O)oc2c1COC(=O)[C@@]12CC[C@@](C)(C(=O)O1)C2(C)C`, the pEC50 in data set [1] is less than 4.49. In addition, the pIC50 in data set [2] is 4.22. The selectivity ratio in data set [3] was found to be 1.87.
For `COc1ccc(N(Cc2c(OC(C)C)ccc3c(C)cc(=O)oc23)C(=O)[C@@]23CC[C@@](C)(C(=O)O2)C3(C)C)cc1`, in that order: 5.33, 4.46 and 15.
`COc1ccc2c(C)cc(=O)oc2c1COC(=O)[C@@]12CC[C@@](C)(C(=O)O1)C2(C)C`: in [1], the pEC50 is less than 4.44. This compound also had a pIC50 in data set [2] of 4.20. For the same compound, the selectivity ratio in data set [3] was determined as 1.71.
For `Cc1cc(=O)oc2c(CSC(=O)[C@@]34CC[C@@](C)(C(=O)O3)C4(C)C)c(OC(C)C)ccc12`, in that order: 5.33, 4.25 and 12.
`Cc1cc(=O)oc2cc(OC(C)(C)[C@@H](COC(=O)[C@@]34CC[C@@](C)(C(=O)O3)C4(C)C)OC(=O)[C@@]34CC[C@@](C)(C(=O)O3)C4(C)C)ccc12`: in data set [7], the inhibition entry is “inactive”. Moreover, the results for the pIC50 in [8] and in [2] were 4.41 and 4.70, respectively. The values for the pEC50 in data set [1] and in data set [4] were less than 4.70 and 4.70, respectively.
On to `Cc1cc(=O)oc2c3c(ccc12)OC(C)(C)[C@H](OC(=O)[C@@]12CC[C@@](C)(C(=O)O1)C2(C)C)[C@@H]3OC(=O)[C@@]12CC[C@@](C)(C(=O)O1)C2(C)C`, for which the pEC50 in [6] is 6.90. In data set [8], the pIC50 is 4.41. For the same compound, the selectivity ratio in data set [9] was 301.
Take `CC(=O)c1ccc2c(c1C)[C@@H](OC(=O)[C@@]13CC[C@@](C)(C(=O)O1)C3(C)C)[C@@H](OC(=O)[C@@]13CC[C@@](C)(C(=O)O1)C3(C)C)C(C)(C)O2`: in [7], the inhibition entry was “inactive”. In [8], this compound showed a pIC50 of 4.40.
Take `Cc1cc(=O)oc2c(CNC(=O)[C@@]34CC[C@@](C)(C(=O)O3)C4(C)C)c(OC(C)C)ccc12`: in data set [1], the negative logarithm of the EC50 (pEC50) is less than 4.60. This compound showed a pIC50 in [2] of 4.60. Besides, the selectivity ratio in [3] worked out at 1.
In the case of `Cc1cc(=O)oc2c([C@H](COC(=O)[C@@]34CC[C@@](C)(C(=O)O3)C4(C)C)OC(=O)[C@@]34CC[C@@](C)(C(=O)O3)C4(C)C)c(OC(C)C)ccc12`, in data set [7], the inhibition result is “inactive”. In addition, the pIC50 in [8] was 4.41; in [2], 4.70. The pEC50 in [1] is less than 4.70; in data set [4] it was 4.70.
In the case of `CCOc1c(C(C)=O)ccc2c1[C@@H](OC(=O)[C@@]13CC[C@@](C)(C(=O)O1)C3(C)C)[C@@H](OC(=O)[C@@]13CC[C@@](C)(C(=O)O1)C3(C)C)C(C)(C)O2`, in data set [6], the pEC50 is 6.72. The compound further gave a pIC50 in [8] of 4.40. In [9], the selectivity ratio stood at 208.
Take `Cc1cc(=O)oc2c([C@H](C)OC(=O)[C@@]34CC[C@@](C)(C(=O)O3)C4(C)C)c(OC(C)C)ccc12`: the inhibition entry in [7] was “inactive”. Also, the figures for the pIC50 in data set [8] and in data set [2] were 4.25 and 4.70, respectively. Moreover, the pEC50 in [1] is less than 4.70; in data set [4], 4.70.

The values are drawn from ChEMBL document CHEMBL1166007, “Anti-AIDS agents 82: synthesis of seco-(3'R,4'R)-3',4'-di-O-(S)-camphanoyl-(+)-cis-khellactone (DCK) derivatives as novel anti-HIV agents” (Bioorg Med Chem, 2010).
